Measured values as given in ChEMBL document CHEMBL1136894, “New antituberculotics originated from salicylanilides with promising in vitro activity against atypical mycobacterial strains” (Bioorg Med Chem, 2009).
Converted amounts (≈) assume the structure as drawn.

Assays:
[1] = Selectivity index, ratio of EC50 for human HCT8 cells to MIC for Mycobacterium tuberculosis CNCTC My 331/88; assay type: functional, HCT-8
Outline: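 SI is EC50 in HCT-8 cells divided by the M. tuberculosis MIC. HCT-8 cells were grown in EMEM with 5% FBS at 37 °C under 5% CO₂, trypsinised and seeded at 2 × 10⁵ cells/mL. After 24 h the medium was replaced with compound in DMSO. Controls were DMSO alone and 20% DMSO. Absorbance was read at 450 nm 4 h after reagent addition, in triplicate.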

Mycobacterium kansasii [2] = assay: Antimycobacterial activity against Mycobacterium kansasii isolate 6509/96 after 7 days; assay type: functional; conditions: isolate 6509/96, 168 h
Outline: (§1)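 Compounds were added as DMSO solutions to Sula semisynthetic medium at 250, 125, 62, 32, 16, 8, 4, 2 and 1 µmol/L. Two M. kansasii strains were used: CNCTC My 235/80 and clinical isolate 6509/96, each with strain dilution 10^-4. Incubation was at 37 °C, and MIC was read at 7, 14 and 21 days.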

[3] = Stability assessed as half life in phosphate buffer at pH 7.4 by UV-visible spectroscopy; assay type: physicochemical
Outline: (§2)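 Compound in methanolic solution (10 or 20 µL) was added to tempered 7 × 10^-2 M phosphate buffer (2 mL) at pH 7.4 or 5.5, 37 °C. The absorbance decrease at 224 nm was followed by UV/vis.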

Mycobacterium kansasii [4] = assay: Antimycobacterial activity against Mycobacterium kansasii isolate 6509/96 after 14 days; assay type: functional; conditions: isolate 6509/96, 336 h; outline: as §1
Mycobacterium kansasii [5] = assay: Antimycobacterial activity against Mycobacterium kansasii CNCTC My 235/80 after 21 days; assay type: functional; conditions: CNCTC My 235/80, 504 h; outline: as §1
HCT-8 = assay: Cytotoxicity against human HCT8 cells after 72 hrs by XTT assay; assay type: functional, cell-based; conditions: HCT-8, 72 h
Outline: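 HCT-8 cells were grown in EMEM with 5% FBS at 37 °C under 5% CO2. They were harvested with trypsin, seeded at 2 × 10^5 cells/mL and left 24 h. Medium was then replaced with compound in DMSO. DMSO-only wells served as the viability control and 20% DMSO as the cytotoxic control. Reagent was added for 4 h and absorbance read at 450 nm. Triplicates; EC50 reported.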

Mycobacterium kansasii [6] = assay: Antimycobacterial activity against Mycobacterium kansasii CNCTC My 235/80 after 7 days; assay type: functional; conditions: CNCTC My 235/80, 168 h; outline: as §1
Mycobacterium avium [7] = assay: Antimycobacterial activity against Mycobacterium avium CNCTC My 330/88 after 21 days; assay type: functional; conditions: CNCTC My 330/88, 504 h
Outline: (§3)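 Broth dilution in Sula semisynthetic medium, compounds added as DMSO solutions at 250, 125, 62, 32, 16, 8, 4, 2 and 1. Strains came from the Czech National Collection of Type Cultures; the M. tuberculosis inoculum was diluted 10^-3. Cultures were incubated at 37 °C, and MIC was read after 7, 14 and 21 days.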

[8] = Stability assessed as half life in phosphate buffer at pH 5.5 by UV-visible spectroscopy; assay type: physicochemical; outline: as §2
[9] = tested on: Mycobacterium tuberculosis; assay: Antimycobacterial activity against Mycobacterium tuberculosis CNCTC My 331/88 after 21 days; assay type: functional; conditions: CNCTC My 331/88, 504 h; outline: as §3
Mycobacterium kansasii [10] = assay: Antimycobacterial activity against Mycobacterium kansasii CNCTC My 235/80 after 14 days; assay type: functional; conditions: CNCTC My 235/80, 336 h; outline: as §1
[11] = tested on: Mycobacterium tuberculosis; assay: Antimycobacterial activity against Mycobacterium tuberculosis CNCTC My 331/88 after 14 days; assay type: functional; conditions: CNCTC My 331/88, 336 h; outline: as §3
[12] = Lipophilicity, log K by HPLC; assay type: physicochemical
Outline: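 Capacity factors k were measured by RP-HPLC and log k was calculated from them.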

Mycobacterium avium [13] = assay: Antimycobacterial activity against Mycobacterium avium CNCTC My 330/88 after 14 days; assay type: functional; conditions: CNCTC My 330/88, 336 h; outline: as §3
Mycobacterium kansasii [14] = assay: Antimycobacterial activity against Mycobacterium kansasii isolate 6509/96 after 21 days; assay type: functional; conditions: isolate 6509/96, 504 h; outline: as §1

Row | Compound | Ratio [1] | MIC (Mycobacterium kansasii [2]) [µM] | half-life [3] [min] | MIC (Mycobacterium kansasii [4]) [µM] | MIC (Mycobacterium kansasii [5]) [µM] | EC50 (HCT-8) [µM] | MIC (Mycobacterium kansasii [6]) [µM] | MIC (Mycobacterium avium [7]) [µM] | half-life [8] [min] | MIC [9] [µM] | MIC (Mycobacterium kansasii [10]) [µM] | MIC [11] [µM] | log K [12] | MIC (Mycobacterium avium [13]) [µM] | MIC (Mycobacterium kansasii [14]) [µM]
1 | O=C(N[C@H](Cc1ccccc1)C(=O)Oc1ccc(Cl)cc1C(=O)Nc1ccc(Br)cc1)OCc1ccccc1 | 10.61 | 8 (≈ 4.86 µg/mL) | 34.3 | 8 (≈ 4.86 µg/mL) | 4 (≈ 2.43 µg/mL) | 35.5 | 2 (≈ 1.22 µg/mL) | 16 (≈ 9.73 µg/mL) | 32.5 | 4 (≈ 2.43 µg/mL) | 4 (≈ 2.43 µg/mL) | 2 (≈ 1.22 µg/mL) | 1.1267 | 8 (≈ 4.86 µg/mL) | 8 (≈ 4.86 µg/mL)
2 | CC(C)[C@@H](NC(=O)OCc1ccccc1)C(=O)Oc1cc(Cl)ccc1C(=O)Nc1ccc(Cl)cc1 | 13.75 | 4 (≈ 2.06 µg/mL) | 20.4 | 8 (≈ 4.12 µg/mL) | 8 (≈ 4.12 µg/mL) | 107 | 4 (≈ 2.06 µg/mL) | 16 (≈ 8.25 µg/mL) | 20.3 | 4 (≈ 2.06 µg/mL) | 8 (≈ 4.12 µg/mL) | 4 (≈ 2.06 µg/mL) | 0.8816 | 8 (≈ 4.12 µg/mL) | 8 (≈ 4.12 µg/mL)
3 | O=C(N[C@@H](Cc1ccccc1)C(=O)Oc1cc(Cl)ccc1C(=O)Nc1ccc(Cl)cc1)OCc1ccccc1 | 20.73 | 4 (≈ 2.25 µg/mL) | 25.3 | 8 (≈ 4.51 µg/mL) | 8 (≈ 4.51 µg/mL) | 82.9 | 4 (≈ 2.25 µg/mL) | 8 (≈ 4.51 µg/mL) | 21.9 | 4 (≈ 2.25 µg/mL) | 8 (≈ 4.51 µg/mL) | 4 (≈ 2.25 µg/mL) | 1.0304 | 8 (≈ 4.51 µg/mL) | 8 (≈ 4.51 µg/mL)
4 | O=C(N[C@H](Cc1ccccc1)C(=O)Oc1cc(Cl)ccc1C(=O)Nc1ccc(Cl)cc1)OCc1ccccc1 | 26.05 | 4 (≈ 2.25 µg/mL) | 22.1 | 8 (≈ 4.51 µg/mL) | 8 (≈ 4.51 µg/mL) | 104 | 4 (≈ 2.25 µg/mL) | 8 (≈ 4.51 µg/mL) | 17.9 | 4 (≈ 2.25 µg/mL) | 8 (≈ 4.51 µg/mL) | 4 (≈ 2.25 µg/mL) | 1.0315 | 8 (≈ 4.51 µg/mL) | 8 (≈ 4.51 µg/mL)
5 | O=C(N[C@H](Cc1ccccc1)C(=O)Oc1ccc(Cl)cc1C(=O)Nc1cccc(Cl)c1)OCc1ccccc1 |  | 8 (≈ 4.51 µg/mL) |  | 16 (≈ 9.01 µg/mL) | 16 (≈ 9.01 µg/mL) |  | 8 (≈ 4.51 µg/mL) | 32 (≈ 18 µg/mL) |  | 4 (≈ 2.25 µg/mL) | 16 (≈ 9.01 µg/mL) | 4 (≈ 2.25 µg/mL) | 1.0476 | 16 (≈ 9.01 µg/mL) | 16 (≈ 9.01 µg/mL)
6 | C[C@H](NC(=O)OCc1ccccc1)C(=O)Oc1ccc(Cl)cc1C(=O)Nc1ccc(Cl)c(Cl)c1 |  | 8 (≈ 4.17 µg/mL) |  | 16 (≈ 8.35 µg/mL) | 8 (≈ 4.17 µg/mL) |  | 4 (≈ 2.09 µg/mL) | 32 (≈ 16.7 µg/mL) |  | 4 (≈ 2.09 µg/mL) | 4 (≈ 2.09 µg/mL) | 2 (≈ 1.04 µg/mL) | 0.9408 | 16 (≈ 8.35 µg/mL) | 16 (≈ 8.35 µg/mL)
7 | C[C@H](NC(=O)OCc1ccccc1)C(=O)Oc1ccc(Cl)cc1C(=O)Nc1cccc(Cl)c1 |  | 8 (≈ 3.9 µg/mL) |  | 16 (≈ 7.8 µg/mL) | 16 (≈ 7.8 µg/mL) |  | 16 (≈ 7.8 µg/mL) | 62.5 (≈ 30.5 µg/mL) |  | 8 (≈ 3.9 µg/mL) | 16 (≈ 7.8 µg/mL) | 4 (≈ 1.95 µg/mL) | 0.6995 | 32 (≈ 15.6 µg/mL) | 16 (≈ 7.8 µg/mL)
8 | C[C@@H](NC(=O)OCc1ccccc1)C(=O)Oc1ccc(Cl)cc1C(=O)Nc1ccc(Cl)c(Cl)c1 |  | 4 (≈ 2.09 µg/mL) |  | 8 (≈ 4.17 µg/mL) | 16 (≈ 8.35 µg/mL) |  | 8 (≈ 4.17 µg/mL) | 32 (≈ 16.7 µg/mL) |  | 4 (≈ 2.09 µg/mL) | 8 (≈ 4.17 µg/mL) | 2 (≈ 1.04 µg/mL) | 0.938 | 16 (≈ 8.35 µg/mL) | 8 (≈ 4.17 µg/mL)
9 | CC(C)[C@@H](NC(=O)OCc1ccccc1)C(=O)Oc1ccc(Cl)cc1C(=O)Nc1ccc(Cl)c(Cl)c1 |  | 8 (≈ 4.4 µg/mL) |  | 8 (≈ 4.4 µg/mL) | 8 (≈ 4.4 µg/mL) |  | 4 (≈ 2.2 µg/mL) | 16 (≈ 8.8 µg/mL) |  | 4 (≈ 2.2 µg/mL) | 4 (≈ 2.2 µg/mL) | 2 (≈ 1.1 µg/mL) | 1.1559 | 16 (≈ 8.8 µg/mL) | 16 (≈ 8.8 µg/mL)
10 | CC(C)[C@@H](NC(=O)OCc1ccccc1)C(=O)Oc1ccc(Cl)cc1C(=O)Nc1cccc(Cl)c1 |  | 8 (≈ 4.12 µg/mL) |  | 16 (≈ 8.25 µg/mL) | 16 (≈ 8.25 µg/mL) |  | 8 (≈ 4.12 µg/mL) | 32 (≈ 16.5 µg/mL) |  | 8 (≈ 4.12 µg/mL) | 16 (≈ 8.25 µg/mL) | 8 (≈ 4.12 µg/mL) | 0.8954 | 32 (≈ 16.5 µg/mL) | 16 (≈ 8.25 µg/mL)
11 | O=C(N[C@@H](Cc1ccccc1)C(=O)Oc1ccc(Cl)cc1C(=O)Nc1ccc(Br)cc1)OCc1ccccc1 |  | 16 (≈ 9.73 µg/mL) |  | 16 (≈ 9.73 µg/mL) | 8 (≈ 4.86 µg/mL) |  | 4 (≈ 2.43 µg/mL) | 16 (≈ 9.73 µg/mL) |  | 8 (≈ 4.86 µg/mL) | 8 (≈ 4.86 µg/mL) | 4 (≈ 2.43 µg/mL) | 1.1258 | 16 (≈ 9.73 µg/mL) | 16 (≈ 9.73 µg/mL)
12 | C[C@H](NC(=O)OCc1ccccc1)C(=O)Oc1cc(Cl)ccc1C(=O)Nc1ccc(Cl)cc1 |  | 8 (≈ 3.9 µg/mL) |  | 8 (≈ 3.9 µg/mL) | 8 (≈ 3.9 µg/mL) |  | 4 (≈ 1.95 µg/mL) | 16 (≈ 7.8 µg/mL) |  | 8 (≈ 3.9 µg/mL) | 8 (≈ 3.9 µg/mL) | 4 (≈ 1.95 µg/mL) | 0.6337 | 16 (≈ 7.8 µg/mL) | 16 (≈ 7.8 µg/mL)
